# Assay outcomes as filed in PubChem BioAssay.
# SR-BI HDL uptake: inhibitors of SR-BI mediated HDL lipid uptake, primary screen, ldlA[mSR-BI] cells, fluorescence, single point. ldlA[mSR-BI] CHO cells, DiI-HDL uptake fluorescence, 3 h. inhibition, % at 12.5 µM. 320,000 tested, 0.96% active;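 active means mean replicate inhibition of at least 70% and a set share of replicates each scoring 70 or more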
# SR-BI DiI-HDL act: activators of SR-BI mediated DiI-HDL uptake, primary screen, ldlA[mSR-BI] CHO cells, DiI fluorescence | 3 h; 100 = double the neutral-control signal | activation, % at 12.5 µM | 320,000 tested, 0.096% active;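 active means mean replicate activation of at least 60% and every replicate at or above 60%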
#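 Test system: SR-BI-overexpressing, LDLR-lacking CHO cells. Measured by: DiI fluorescence, bottom read. Medium: Ham's F12 with 0.5% BSA, HEPES 25 mM, pH 7.4. Timing: 3 h uptake period with compound, 37 °C.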
# dFosB act-1: activators of delta FosB homodimer, primary screen, biochemical, fluorescence polarization, TAMRA-CDK5 oligo, single point; purified delta FosB; percent of positive-control signal above neutral wells; 340,000 tested, 0.99% active; activation, % at 25 µM;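 active means mean activation above about 17%, with every replicate also reaching it, limit read from the data, passing the limit was not always enough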
# Target sequence (P13346 whole entry, looked up): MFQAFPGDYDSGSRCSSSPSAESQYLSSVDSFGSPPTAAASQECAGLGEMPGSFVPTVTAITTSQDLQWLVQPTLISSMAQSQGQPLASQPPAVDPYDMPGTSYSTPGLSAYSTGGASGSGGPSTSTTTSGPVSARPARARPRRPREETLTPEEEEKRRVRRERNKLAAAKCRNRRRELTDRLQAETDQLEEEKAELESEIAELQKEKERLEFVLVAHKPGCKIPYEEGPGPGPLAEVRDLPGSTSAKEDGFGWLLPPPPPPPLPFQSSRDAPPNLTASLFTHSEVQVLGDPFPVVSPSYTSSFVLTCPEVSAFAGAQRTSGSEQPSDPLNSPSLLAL
# CDK5 inh: inhibitors of human CDK5/p35 kinase, primary screen, biochemical, single concentration | Recombinant CDK5/p35, ADP-Glo luminescence, 60 min | inhibition, % at 10 µM | 330,000 tested, 0.01% active;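 active means highest replicate inhibition of at least 50% and at least 75% of replicates reaching 50%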
# dFosB act-2: activators of mouse delta FosB DNA binding, confirmation, biochemical, fluorescence polarization, TAMRA-CDK5 oligo, cherry-picked samples; purified delta FosB; normalised: neutral wells 0, positive control 100; shares compounds with dFosB act-1; activation, % at 24.9 µM; 2,400 tested, under 10 active;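 active means highest replicate activation at or above 34% and every replicate reaching that threshold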;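 further: higher polarization means more probe DNA bound by delta FosB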
# Hits are given with their value; – = inactive; ? = inconclusive; · = not tested or not shown. Most compounds without a hit are left out; they make up all but 2% or so of the library.
SMILES,SR-BI HDL uptake,SR-BI DiI-HDL act,dFosB act-1,CDK5 inh,dFosB act-2
CCOC(=O)c1c(C)[nH]c(C(=O)OCC(=O)Nc2cc(C)c(Cl)cc2OC)c1C,–,–,45,–,–
O=C(COC(=O)/C=C/c1cccc(Br)c1)NCc1ccco1,–,–,–,–,·
COc1ccc([N+](=O)[O-])cc1NC(=O)C(C)c1ccccc1 (stereo not drawn),–,–,–,–,·
COc1cccc(NC(=O)COC(=O)CCC2CCCC2)c1,–,–,–,–,·
COC(=O)CNc1nc(Cl)nc(Nc2ccc(Cl)cc2)n1,–,–,47.8,–,–
COc1cccc(-c2ncc3ccccc3c2COC(=O)N2CCCCC2)c1,–,–,–,–,·
COc1cccc(/C=N/NC(=O)CN(C2=NS(=O)(=O)c3ccccc32)c2ccccc2)c1,–,–,21.7,–,–
Cc1cc(N2C(=O)Cc3ccccc3C2=O)ccc1C(C)C,–,–,–,–,·
CCN1/C(=C/c2ccc3cc(C)cc(C)c3[n+]2CC)Sc2cc(C)ccc21,–,–,–,–,·
COc1ccccc1N1CCN(CCC(=O)Nc2ccc(F)cc2)CC1,–,–,–,–,·
COc1ccccc1NC(=O)C(C)OC(=O)c1nc2nc(C)cc(C)n2n1 (stereo not drawn),–,–,–,–,·
CCN(C(=O)COC(=O)c1ccc(F)c(S(=O)(=O)N2CCOCC2)c1)C1CCS(=O)(=O)C1 (stereo not drawn),–,–,–,–,·
COc1ccc(C)cc1NC(=O)Nc1ccc2c(c1)CCC2,–,–,23,–,–
O=C(Cc1ccc(Cl)cc1)Nc1ccc(-c2cc3ccccc3oc2=O)c(Cl)c1,–,–,–,–,·
CCOc1ccc(NC(=O)c2sc3nc(C)nc(N4CCOCC4)c3c2C)cc1,–,–,–,–,·
S=c1nc(-c2ccc(Br)cc2)[nH]c2ccccc12,·,·,45,–,–
Cc1ccc(C2=NOC3(CC(=O)N(c4ccc(C)cc4)C3=O)C2)cc1 (stereo not drawn),–,–,29,–,–
O=C(CSc1nnc(NC(=O)c2ccco2)s1)Nc1ccc(F)cc1F,–,–,20.0,–,–
CCc1nnc(NC(=O)CSc2ccc(-c3nc4ccccc4[nH]3)cn2)s1,–,–,48,–,–
O=C(N/N=C/c1cccc2nccnc12)c1ccccc1O,·,·,23,–,–
COc1ccc(C(=O)NC(Cn2ccnc2)C(C)(C)C)cc1OC1CCN(C(C)C)CC1 (stereo not drawn),–,–,–,–,·
COc1cc(OC)c(/C=C2\SC(=O)N(CC(=O)Nc3ccccc3F)C2=O)c(OC)c1,–,–,23,–,–
CN(C)CCCN(C(=O)c1ccco1)c1nc2cc3c(cc2s1)OCO3,–,–,–,–,·
CSc1ccc(CNc2nc3ccccc3n3cnnc23)cc1,·,·,26,–,–
NS(=O)(=O)c1ccc(NC(=O)c2cc(-c3cc(Cl)ccc3O)n[nH]2)cc1,–,–,38,–,–
SMILES,SR-BI HDL uptake,SR-BI DiI-HDL act,dFosB act-1,CDK5 inh,dFosB act-2
CCOc1ccc(CCNC(=O)Cn2c(-c3nonc3N)nc3ccccc32)cc1OCC,–,–,23.7,–,–
CCn1cc(Br)c(C(=O)Nc2sc3c(c2C(N)=O)CCCC3)n1,–,–,76,–,–
Cc1ccc(-c2cc(C(F)F)nc3sc4c(=O)[nH]cnc4c23)cc1,–,–,32.9,–,–
Cc1cccc(C(=O)NN(C)c2nc(-c3ccccc3)nnc2C(F)(F)F)c1,–,–,–,–,·
N#C/C(=C(/O)COC(=O)c1ccc2c(c1)OCCO2)c1nc2ccccc2[nH]1,–,–,39.4,–,–
Cc1ccc(F)cc1NC(=O)CSCc1nc2sc(C)c(C)c2c(=O)[nH]1,–,–,–,–,·
Cc1nc2c(sc(=S)n2Cc2ccco2)c(=O)n1CC(=O)Nc1ccccc1,–,–,34.1,–,–
Cc1ccsc1/C=N/NC(=O)c1nnn(-c2nonc2N)c1CSc1ccccc1,–,–,18,–,–
COc1ccc(C(=O)CCS(=O)(=O)c2ccc(C)cc2)cc1OC,–,–,–,–,·
O=C(NNC(=O)c1cccc(S(=O)(=O)N2CCN(c3ccccc3)CC2)c1)c1ccc(Cl)cc1,–,–,57.6,·,–
COC(=O)Cn1c(=NC(=O)c2nc3ccccc3s2)sc2cc(S(N)(=O)=O)ccc21,–,–,?,–,·
Cc1cccc(NC(=S)N/N=C/c2ccc(Cl)c([N+](=O)[O-])c2)c1,–,–,20.1,–,–
O=C(N[C@@H]1C[C@H]2CC[C@@H]1C2)c1ccco1,–,–,–,–,·
O=C(Nc1nc(-c2ccc(S(=O)(=O)N3CCOCC3)cc2)cs1)c1ccccc1,–,–,–,–,·
N#Cc1ccccc1/C=N/Nc1nc(-c2ccccc2)c2cc(Cl)ccc2n1,·,·,19,–,–
C/C(=N\NC(=O)c1ccc(CN2CCOCC2)cc1)c1cccc([N+](=O)[O-])c1,–,–,–,–,·
COC(=O)C1=C(C)N(CCCC(=O)O)C(=O)NC1c1ccccc1Cl (stereo not drawn),–,–,–,–,·
Cc1sc2nc(SCC(=O)Nc3ccc(S(N)(=O)=O)cc3)[nH]c(=O)c2c1C,–,–,101,–,–
O=[N+]([O-])c1ccccc1C=NNC(=S)NN=Cc1ccccc1[N+](=O)[O-],–,–,–,–,·
O=C(NNC(=O)c1ccc(-c2ccccc2)cc1)Nc1ccc(F)cc1F,–,–,30,–,–
O=C(Cn1cnc2ccccc2c1=O)Nc1nnc(SCc2ccc(Cl)cc2)s1,–,–,25,–,–
CC(=O)Nc1ccc(Nc2nc(C(F)(F)F)nc3c2nnn3Cc2ccccc2Cl)cc1,–,–,–,–,·
O=C(N1CCCCC1)N1CCN(S(=O)(=O)c2ccccc2)CC1,–,–,–,–,·
NC(=O)c1nn(-c2ccccc2)nc1NC(=O)Cn1nnc(-c2ccccc2)n1,–,–,22.2,–,–
CC(NC(=O)c1ccco1)C(=O)N1CCN(S(=O)(=O)c2ccccc2C#N)CC1 (stereo not drawn),–,–,–,–,·
SMILES,SR-BI HDL uptake,SR-BI DiI-HDL act,dFosB act-1,CDK5 inh,dFosB act-2
CC(=O)c1ccc(NC(=O)CSc2nnc(NC(=O)c3ccco3)s2)cc1,–,–,28.2,–,–
CC(C)c1ccc(/C=N/n2c(COc3ccccc3)n[nH]c2=S)cc1,–,–,–,–,·
Cc1cc(C)c(OCC(=O)Nc2ccc(NC(=O)c3ccco3)cc2)c([N+](=O)[O-])c1,–,–,18,–,–
CCOc1ccc(NC(=O)c2cn(-c3ccc(OCC)cc3)c(=O)c3cc(OC)c(OC)cc23)cc1,–,–,20,–,–
CCN(C(=O)CSc1nnc(-c2ccccc2Cl)n1N)c1c(N)n(Cc2ccccc2)c(=O)[nH]c1=O,–,–,–,–,·
O=C(COc1cc2oc(=O)cc(-c3ccccc3)c2cc1Cl)NCCN1CCOCC1,–,–,–,–,·
